Measured values published in PubChem BioAssay.
Inconclusive results are not listed.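 How the source made its calls, unless noted: active means inhibition over a set limit, the all-compound mean plus 3 SD, in both replicate runs; inconclusive means over that limit in just one replicate run; inactive means at or under that limit in both runs.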

Key:
[1] = S. cerevisiae growth inhibition in permissive medium (OD615), pilot counter-assay for S. cerevisiae lifespan shortening project, permissive growth control (AID 705;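 active means growth inhibition above 25% in both replicates, a cutoff set 3 SD above the mean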); conditions: OD615, 24 h, at 10 µM, hits give high values
Summary of the method: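 System: Engineered DeaD yeast | Buffer or medium: SC raffinose/galactose permissive medium | Incubation: Cells pre-grown 4 h, then 24 h compound exposure, 30 °C humidified | Measured by: Absorbance (optical density) at 615 nm | Read-out: Reduction in yeast growth (OD615)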

[2] = S. cerevisiae growth inhibition in restrictive medium, OD615, pilot screen, restrictive growth control, yeast lifespan reduction project (AID 706;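 active means growth inhibition above a set limit, 3 SD over mean compound inhibition, in both replicates, cut at about 43% in these data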;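 further: modified DeaD lifespan yeast strain shifted to restrictive glucose medium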); conditions: OD615, 48 h, at 10 µM, hits give high values
Summary of the method: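 Material: modified S. cerevisiae; Medium: glucose-based CSMM-D restrictive medium; Compound dosing: one concentration, 10 µM final, 0.25% DMSO; Incubation: 48 h compound exposure at 30 °C; Measured by: OD615.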

[3] = doxorubicin toxicity protection in MRP-1 cells – H69AR cells, CellTiter-Glo, duplicate, MRP-1 activator project, pilot screen (AID 807;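 active means viability increase at or above a cutoff of the median across tested compounds plus 3 SD, cut at about 8.5% in these data, passing the limit was not always enough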;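 further: compound pretreatment 18-22 h then 72 h combined with doxorubicin; 0% = doxorubicin alone and 100% = vehicle without doxorubicin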); conditions: H69AR viability with doxorubicin, CellTiter-Glo luminescence; at 10 µM; hits give high values
[4] = viability of HCT116 without oncogenic beta-catenin – human colon tumor cells, pilot screen (AID 823;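 active means cell viability at or below a set limit in both duplicate runs, the limit being the all-compound median minus 4 SD, cut at about 23% in these data, passing the limit was not always enough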;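 further: 0% = wells killed by 20 µM Hyamine and 100% = untreated DMSO cell wells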); conditions: HCT116 beta-catenin knockout viability, CellTiter-Glo, 60 h; at 10 µM; hits give low values
[5] = viability of PTEN-null HCT116 cells – cell-based, HCT116 clonal line, CellTiter-Glo, pilot screen (AID 824;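 active means viability at or below 27.92% in each of two runs, the all-compound median minus 4 SD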;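 further: 0% = 20 µM Hyamine control and 100% = vehicle cell control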); conditions: HCT116 PTEN-deleted viability, 60 h, at 10 µM, hits give low values
[6] = RAM pathway blockade in budding yeast – dse1pr::URA3 reporter, 5-FOA selection, pilot screen (AID 869);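 further: 0% = DMSO wells with no growth and 100% = 10 µM 1-NA-PP1 with full growth; RAM network block rescues cells from 5-FOA so hits raise OD615 growth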; conditions: S. cerevisiae dse1pr::URA3 5-FOA growth, OD615, 2 d; at 10 µM; hits give high values; strain carries analog-sensitive mutant Cbk1 kinase
[7] = RAM signaling pathway blockade in yeast – S. cerevisiae, Pdr1DBD-CYC8 efflux-inhibited sensitized strain, primary screen (AID 1298;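 active means RAM network inhibition above 8.4% in each of two replicates, 3 SD over the compound average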;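 further: 0% = DMSO untreated cells without growth and 100% = 10 µM 1-NA-PP1 full growth; higher means more yeast growth rescued from 5-FOA killing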); conditions: S. cerevisiae cbk1-as DSE1-URA3 strain, 5-FOA growth OD615, 2 d; at 50 µM; hits give high values

CCCOC(=O)CC1C(=O)NCCN1Cc1ccccc1C (stereo unspecified)
inactive: growth inhibition [1] -20.8% | growth inhibition [2] -0.97% | viability increase [3] -0.62% | viability [4] 98.8% | viability [5] 94.2% | inhibition [6] 1.71% | RAM network inhibition [7] 7.95%

CC(=O)c1ccc(NC(=O)CSC(C)C)cc1
inactive: growth inhibition [1] -0.135% | growth inhibition [2] -18.6% | viability increase [3] -0.64% | viability [4] 102% | viability [5] 97.9% | inhibition [6] 1.36% | RAM network inhibition [7] 0.37%

CC1CCCC(NC(=O)c2ccc(CNc3c(N4CCCC4)c(=O)c3=O)cc2)C1C (stereo unspecified)
inactive: growth inhibition [1] -6.62% | growth inhibition [2] 2.02% | viability increase [3] -2.4% | viability [4] 90.7% | viability [5] 84.4% | inhibition [6] 2.51% | RAM network inhibition [7] 2.5%

COCc1cc(C)nc(N2CCOCC2)c1C#N
inactive: growth inhibition [1] -14.3% | growth inhibition [2] 3.52% | viability increase [3] -0.86% | viability [4] 103% | viability [5] 101% | inhibition [6] 1.35% | RAM network inhibition [7] 5.54%

CCCn1nc(NC(=O)CC(C)C)c2cc3ccccc3nc21
inactive: growth inhibition [1] -14.6% | growth inhibition [2] -11.4% | viability increase [3] -5.27% | viability [4] 87.5% | viability [5] 87.3% | inhibition [6] 2.49% | RAM network inhibition [7] 3.01%

Cc1ccc(C(=O)N2CCN(c3ccccc3)CC2)cc1C
inactive: growth inhibition [1] 3.37% | growth inhibition [2] 8.08% | viability increase [3] 0.84% | viability [4] 101% | viability [5] 97.7% | inhibition [6] 0.13% | RAM network inhibition [7] 2.03%

Cc1cc(C)nc(SCC(=O)OCN2C(=O)c3ccccc3C2=O)n1
inactive: growth inhibition [1] -19.7% | growth inhibition [2] -18.3% | viability increase [3] -1.63% | viability [4] 91.6% | viability [5] 91.6% | inhibition [6] 0.15% | RAM network inhibition [7] 3.15%

COc1cccc(C2=N/C(=C\N(C)C)C(=O)O2)c1
inactive: growth inhibition [1] 1.7% | growth inhibition [2] 11.6% | viability increase [3] -0.29% | viability [4] 94.7% | viability [5] 102% | inhibition [6] -0.855% | RAM network inhibition [7] 2.96%

CC(=O)c1c(C)cc(C)c(CSc2nc(C)cc(=O)[nH]2)c1C
inactive: growth inhibition [1] 2.49% | growth inhibition [2] 19.8% | viability increase [3] 0.08% | viability [4] 83% | viability [5] 74.2% | inhibition [6] 0.245% | RAM network inhibition [7] 2.49%

COc1ccc(NC(=O)CN2C(=O)CC(C)(C)S(=O)(=O)c3ccccc32)cc1
inactive: growth inhibition [1] -4.11% | growth inhibition [2] 2.55% | viability increase [3] 0.92% | viability [4] 104% | viability [5] 96.7% | inhibition [6] 1.35% | RAM network inhibition [7] 2.45%

Cc1nc2ccc(S(=O)(=O)NC(C(=O)N3CCn4c3nc3ccccc34)C(C)C)cc2s1 (stereo unspecified)
inactive: growth inhibition [1] 0.9% | growth inhibition [2] 8.13% | viability increase [3] -1.67% | viability [4] 102% | viability [5] 97.2% | inhibition [6] 1.02% | RAM network inhibition [7] 5.83%

CCn1cc(CNC(=O)c2cc(Cl)ccc2OC)c(C)n1
inactive: growth inhibition [1] -4.3% | growth inhibition [2] -0.555% | viability increase [3] -0.95% | viability [4] 91% | viability [5] 92.2% | inhibition [6] -0.445% | RAM network inhibition [7] 3.38%

O=C1NC(=O)C(CC(=O)N(Cc2ccco2)C2(C(=O)NC3CCCCC3)CCCCC2)N1 (stereo unspecified)
inactive: growth inhibition [1] -7.57% | growth inhibition [2] -7.79% | viability increase [3] -2.17% | viability [4] 104% | viability [5] 93.4% | inhibition [6] -0.005% | RAM network inhibition [7] 2.23%

Cc1cc(-c2nc3ncccc3o2)ccc1NC(=O)CC(C)C
inactive: growth inhibition [1] -3.98% | growth inhibition [2] -5.53% | viability increase [3] -0.17% | viability [4] 108% | viability [5] 90% | inhibition [6] 1.06% | RAM network inhibition [7] 0.92%

O=P(O)(CCc1ccccn1)CN1CCOCC1
inactive: growth inhibition [1] -17.5% | growth inhibition [2] -15.6% | viability increase [3] 1.31% | viability [4] 92.6% | viability [5] 92.5% | inhibition [6] 2.73% | RAM network inhibition [7] 1.09%

Cc1ccc(NC(=O)C(C)N2CCOCC2)c(C(=O)c2ccccc2)c1 (stereo unspecified)
inactive: growth inhibition [1] -11.7% | growth inhibition [2] -12.7% | viability increase [3] -1.7% | viability [4] 100% | viability [5] 99.5% | inhibition [6] 1.09% | RAM network inhibition [7] 3.04%

O=c1cc(N2CCN(c3ccccc3)CC2)[nH]c(=O)n1Cc1ccc(F)cc1
inactive: growth inhibition [1] 6.47% | growth inhibition [2] -4.22% | viability increase [3] 0.72% | viability [4] 89.6% | viability [5] 80.9% | inhibition [6] 2.68% | RAM network inhibition [7] 3.61%

Cc1ccccc1-c1nnc(-c2ccc(Cl)cc2)o1
inactive: growth inhibition [1] -18.7% | growth inhibition [2] -20.9% | viability increase [3] -6.28% | viability [4] 77.9% | viability [5] 64.8% | inhibition [6] 4.19% | RAM network inhibition [7] 6.89%
